Assay outcomes deposited in PubChem BioAssay by several laboratories.
A selection: hits, their analogues and other compounds. The true share with any hit is near 4.9%.
STAT3 act-1 – increases IL-6 driven STAT3 reporter signal. U3A cells, IL-6 STAT3-luciferase reporter, luminescence; 100% = signal with IL-6 EC80 alone. activation (% of control), % at 5.6 µM. 190,000 tested, 0.91% active;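 active means activation above the screen-wide mean of compound activation plus 3 SD, cut at about 130% in these data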;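 further: 0% = background luminescence of wells with medium and substrate only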
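System – human U3A cells carrying STAT3-luciferase construct · Probe or stimulus – Interleukin-6, 33 ng/mL · Schedule – compound 1 h, then IL-6 6 h at 37 °C · Signal – luminescence from STAT3-driven luciferase reporter · Evaluation – percent of IL-6-only median luminescence · Benchmarks – IL-6-only high control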
STAT1 act-1 – STAT1 signaling activation. NIH 3T3 STAT1-luciferase reporter, IFN-gamma, luminescence; 100% = IFN-gamma alone, no compound. activation (% of control), % at 5.5 µM. 200,000 tested, 2.6% active;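 active means activation above the screen-wide mean activation plus 3 SD, cut at about 130% in these data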;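 further: raw ratio to IFN-gamma control signal so 100% means no change and 0% no light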
STAT3 inh – inhibitors of IL-6 induced STAT3 signaling; U3A cells, IL-6 STAT3-luciferase reporter, luminescence; host cell line lacks STAT1; inhibition, % at 5.5 µM; 190,000 tested, 0.89% active; AID 862;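 active means inhibition above the mean inhibition across all screened compounds plus 3 SD, cut at about 44% in these data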;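 further: 0% = DMSO only wells and 100% = 100 µM nifuroxazide control wells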
FLuc inhib CS – counter-screen for luciferase assay inhibitors: firefly luciferase inhibition | ATPLite firefly luciferase biochemical luminescence, 10 min | inhibition, % at 10 µM | 200,000 tested, 1.5% active | AID 1006;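 active means inhibition above about 50% when tested at 10 µM, limit read from the data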
Target sequence (P08659 whole entry, looked up): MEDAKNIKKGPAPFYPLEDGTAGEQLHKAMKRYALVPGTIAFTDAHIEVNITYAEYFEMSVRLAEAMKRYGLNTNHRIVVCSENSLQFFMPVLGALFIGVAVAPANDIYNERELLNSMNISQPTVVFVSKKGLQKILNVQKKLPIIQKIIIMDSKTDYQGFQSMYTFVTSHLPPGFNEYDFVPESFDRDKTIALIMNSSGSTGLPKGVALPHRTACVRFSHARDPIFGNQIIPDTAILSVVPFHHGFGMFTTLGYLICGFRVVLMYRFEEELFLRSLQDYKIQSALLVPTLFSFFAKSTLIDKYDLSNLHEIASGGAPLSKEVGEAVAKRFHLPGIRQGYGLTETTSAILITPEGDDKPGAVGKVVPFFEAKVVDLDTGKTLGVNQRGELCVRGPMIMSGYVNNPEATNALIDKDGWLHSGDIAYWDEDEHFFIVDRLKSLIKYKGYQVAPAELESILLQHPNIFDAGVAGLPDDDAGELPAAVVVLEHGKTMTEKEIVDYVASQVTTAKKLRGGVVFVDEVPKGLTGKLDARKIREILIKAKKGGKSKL
STAT1 inh – inhibitors of IFN-gamma induced STAT1 signaling; NIH 3T3 STAT1-luciferase reporter, luminescence; inhibition, % at 5.5 µM; 200,000 tested, 0.35% active;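 active means inhibition above a set limit, the mean inhibition across all tested compounds plus 3 SD, cut at about 34% in these data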;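 further: 0% = IFN-gamma with DMSO and 100% = IFN-gamma with 300 µM nifuroxazide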
FLuc act counter – affects firefly luciferase, flagging false hits in luciferase stimulation screens. P08659. ATPlite luciferase biochemical, luminescence, 10 min; 0 = ATP-free wells, 1 = DMSO control. activation factor at 10 µM. 200,000 tested, under 10 active. AID 1027;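 active means luciferase activation factor, scaled between plate controls, of at least 2 with compound at 10 µM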
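Material: Luciferase/luciferin reagent mix | Doses: Test compounds dosed from 2 mM stocks in 100% DMSO | Timing: 10 min incubation after luciferase reagent addition, room temperature | Measured by: Luminescence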
STAT3 act-2 – confirmation of STAT3 signaling activators. U3A STAT3-luciferase reporter, IL-6 potentiation, luminescence; U3A cells lack STAT1; 100 means same as IL-6 alone. shares compounds with STAT3 act-1. potentiation (% of control), % at 5.7 µM. 1,200 tested, 64% active. AID 1267;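 active means percent activation of the STAT3 luciferase reporter above a set limit taken from the earlier primary screen, cut at about 130% in these data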;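 further: 0% = background signal of medium plus substrate and 100% = median of IL-6 with DMSO wells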
NFkB act 2 – activates NF-kappaB, counter-screen to STAT3 activators; human cells, NF-kappaB reporter activation; AID 1309; 1,200 tested, 11% active; activation (% of control), % at 5.7 µM; shares compounds with STAT3 act-1; in the data active means activation above about 120%;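 further: reporter induced by TNF-alpha stimulation; 100% = median of stimulated DMSO wells and 0% = no signal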
STAT1 act-2 – activates STAT1, counter-screen to STAT3 activators; NIH 3T3 STAT1-luciferase reporter, IFN-gamma, luminescence; AID 1318; 1,200 tested, 13% active; shares compounds with STAT3 act-1; activation (% of control), % at 5.7 µM;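 active means activation above the solvent-only control well mean plus 3 SD, set per screening run, cut at about 120% in these data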;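 further: 100% = IFN-gamma with DMSO median signal so 100% means no change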
* marks the source's active call; other numbers are inactive results; . = no result shown.

SMILES	STAT3 act-1	STAT1 act-1	STAT3 inh	FLuc inhib CS	STAT1 inh	FLuc act counter	STAT3 act-2	NFkB act 2	STAT1 act-2
CCOc1ccccc1C1CC(=O)Nc2cc3c(cc21)OCO3 (stereo not given)	93.9	96.3	9.0	-7.4	4.1	1.1	.	.	.
CC(=O)Nc1ccc(S(=O)(=O)NNC(=O)c2cc3c4ccccc4n(C)c3s2)cc1	138.7*	96.2	-36.9	-7.3	4.2	1.1	142.2*	105.9	111.1
O=C(c1ccc(F)cc1)N(C(=O)c1ccc(F)cc1)c1ncccn1	101.3	102.5	0.8	-7.2	-3.5	1.1	.	.	.
COc1cc(NC(=O)c2cc(C(C)C)on2)c(OC)cc1Cl	167.9*	99.6	-68.9	-0.6	0.4	1	151.9*	97.0	104.1
Cc1ccc2nc(Cc3ccc(N)cc3)oc2c1	116.9	121.6	-13.8	3.6	-23.6	1	.	.	.
O=C(O)CCCC(=O)Nc1ccc(OCc2nc3ccccc3s2)cc1	136.2*	114.9	-36.5	-1.8	-17.5	1	126.3	104.3	119.2
COc1ccccc1C(=O)NNC(=O)c1ccc(NC(=O)C(C)C)cc1	148.5*	105.2	-52.3	3.4	-8.8	1	153.3*	102.9	102.5
CCN(CC)CCNC(C(=O)Nc1cccc(C(C)=O)c1)c1ccccc1 (stereo not given)	100.1	93.8	1.5	-4.6	5.5	1	.	.	.
Cn1ncc(Br)c1C(=O)Nc1c(F)c(F)cc(F)c1F	138.6*	122.5	-42.5	-5.3	-40.9	1.1	136.9*	114.9	148.4*
O=C1OCC2=C1C(c1ccc(F)cc1)c1cc3c(cc1N2)OCO3 (stereo not given)	136.2*	99.9	-36.1	-3.7	0.0	1	108.3	153.3*	105.7
COC(=O)CCC(=O)NC(=S)Nc1sc(C)c(C)c1C(N)=O	139.5*	98.7	-46.8	-9.3	1.5	1.1	103.8	137.4*	105.8
CCCCN(CC)CCNC(=O)c1cc2c(C)nc3ccccc3c2o1	99.7	96.5	5.6	10.5	3.9	0.9	.	.	.
CSCC[C@H](NC(=O)CCn1nnc2ccccc2c1=O)C(=O)O	138.5*	102.6	-38.7	-3.7	-2.8	1	92.3	103.2	98.5
CC(=O)n1cc(C2C(=O)CCCC2=O)c2ccccc21	140.1*	97.0	-42.2	-2.4	3.3	1	118.3	99.5	97.0
CCc1ccccc1Nc1nc(N)nc(COC(=O)c2cccn2C)n1	147.0*	108.3	-44.5	-7.5	-9.1	1.1	150.3*	110.0	125.1*
Cc1ccc2c(c1)CCCN2C(=O)c1cccs1	146.1*	94.5	-50.9	-2.3	6.0	1	132.4	103.5	107.2
Cc1ccccc1N1CCN(C(=O)c2ccccc2NC(=O)c2ccccc2C(=O)O)CC1	102.2	102.2	2.7	-6.1	-3.8	1.1	.	.	.
Cc1cc(NC(=O)c2ccc(F)cc2F)n(-c2nc3ccccc3[nH]2)n1	84.9	94.9	21.1	-2.2	5.5	1	.	.	.
O=c1cc(-c2ccccc2)[nH]n1-c1nc2ccccc2[nH]1	154.6*	112.6	-53.1	19.1	-13.9	0.8	141.0*	157.4*	140.8*
Nc1cccc(C2=Nc3cccc4cccc(c34)N2)c1	147.0*	99.2	-63.1	3.5	0.8	1	156.7*	103.3	105.1
COc1ccc(C2NC(c3ccc(OC)cc3OC)C(C)C(=O)C2C)c(OC)c1 (stereo not given)	101.5	103.1	-0.3	-8.3	-6.0	1.1	.	.	.
CCOC(=O)C1=C(CSc2nc(-c3ccccc3)ccc2C#N)OC(N)=C(C#N)C1c1cccnc1 (stereo not given)	136.5*	107.3	-48.3	-6.2	-7.9	1.1	128.9	120.2	116.8
CCOC(=O)c1cc(C#N)c(N2CCN(c3ccccn3)CC2)nc1-c1ccccc1	89.5	97.6	17.2	1.8	-0.3	1	.	.	.
CCOC(=O)Cc1nnc(NC(=O)C(CC)Sc2nnc3c4ccccc4n(C)c3n2)s1 (stereo not given)	136.8*	89.4	-38.6	-8.5	11.6	1.1	158.3*	102.3	98.0
Cc1nn(Cc2ccccc2Cl)c(C)c1NC(=O)CSc1n[nH]c(C)c1[N+](=O)[O-]	92.0	94.4	5.6	-7.4	6.2	1.1	.	.	.
SMILES	STAT3 act-1	STAT1 act-1	STAT3 inh	FLuc inhib CS	STAT1 inh	FLuc act counter	STAT3 act-2	NFkB act 2	STAT1 act-2
COc1ccccc1NC(=O)NCc1ccc2c(c1)OCO2	102.4	97.0	2.0	23.5	3.2	0.8	.	.	.
CCOc1ccc2nc(NC(=O)c3cnc(C)cn3)sc2c1	77.8	111.9	26.6	15.2	-13.0	0.8	.	.	.
O=C(COC(=O)c1n[nH]c(=O)c2ccccc12)c1ccc(Br)cc1	97.6	99.5	5.1	10.8	-1.3	0.9	.	.	.
c1ccc(OCCCn2nnc(-c3cccnc3)n2)cc1	98.0	95.3	5.7	-4.6	5.1	1	.	.	.
Cc1c(C(=O)Nc2ccccn2)oc2ccccc12	154.1*	123.7	-59.3	45.0	-27.7	0.6	217.6*	142.2*	172.7*
O=C(O)COc1ccccc1/C=N/NC(=O)c1cccc(S(=O)(=O)N2CCOCC2)c1	97.0	98.8	4.3	5.9	1.9	0.9	.	.	.
O=C(O)CC/C(=C\c1ccccc1[N+](=O)[O-])c1nc2ccccc2s1	107.4	103.4	-8.5	2.8	-3.0	1	.	.	.
COCc1cc(Sc2ccc(Br)cc2)nc(-c2ccccc2)n1	104.0	93.9	-4.7	-7.5	6.7	1.1	.	.	.
c1cncc(-c2csc(NCc3ccco3)n2)c1	91.9	110.0	9.7	8.3	-14.7	0.9	.	.	.
O=C(c1ccc(F)cc1)N1CCN2C(=O)c3ccccc3C12c1ccc(Cl)cc1 (stereo not given)	203.8*	74.0	-96.7	-8.1	26.8	1.1	146.3*	115.5	97.0
COc1ccc(C)cc1NC(=O)Nc1ccc(Br)cn1	143.7*	98.3	-51.3	-4.2	1.8	1	116.2	96.8	97.5
